# According to ChEMBL document CHEMBL3616442, “Unconventional Knoevenagel-type indoles: Synthesis and cell-based studies for the identification of pro-apoptotic agents” (Eur J Med Chem, 2015):
# Assays:
# K562 [1] = assay: Induction of apoptosis in human K562 cells by propidium iodide staining based flow cytometric analysis; type: functional
# Outline: (§1)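 After treatment, cells harvested, fixed in ice-cold 70% ethanol at 4 °C, stained 30 min at 37 °C in the dark with 100 µg/mL propidium iodide plus 10 µg/mL RNase A; 10,000 gated cells analysed at 488 nm with debris excluded; apoptosis followed over time; mean ± S.E.M. of three independent experiments run in triplicate.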
# MCF7 [2] = assay: Antiproliferative activity against human MCF7 cells after 3 days incubation by alamar blue method; type: functional; conditions: for GI50: MCF7, 72 h
# Outline: (§2)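 HL-60 and K562 grown in RPMI 1640, MCF-7 in DMEM, each with 10% FCS, penicillin G and streptomycin. Seeded at 4x10⁴ (HL-60, K562) or 2x10⁴ (MCF-7) cells per well with serial compound dilutions, incubated 3 days at 37 °C. Alamar blue added for 3 h at 37 °C in the dark, fluorescence read at ex 544/em 590 nm. IC50 versus untreated controls by linear regression.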
# HL-60 [3] = assay: Antiproliferative activity against human HL60 cells after 3 days incubation by alamar blue method; type: functional; conditions: for GI50: HL-60, 72 h; outline: as §2
# DU-145 [4] = assay: Growth inhibition of human DU145 cells after 48 hrs by sulforhodamine B assay; type: functional; conditions: DU-145, 48 h
# Outline: (§3)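 NCI 60-cell-line screen. Compounds tested at five 10-fold dilutions from 10^-4 to 10^-8 M. Cells exposed for the last 48 h of a 72 h incubation, growth estimated by sulforhodamine B protein assay. GI50 is the concentration giving 50% growth inhibition. Values beyond the tested range are expressed as greater or lesser than the extreme concentration.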
# SK-MEL-2 = assay: Growth inhibition of human SK-MEL-2 cells after 48 hrs by sulforhodamine B assay; type: functional; conditions: SK-MEL-2, 48 h
# SN12C = assay: Growth inhibition of human SN12C cells after 48 hrs by sulforhodamine B assay; type: functional
# ACHN = assay: Growth inhibition of human ACHN cells after 48 hrs by sulforhodamine B assay; type: functional; outline: as §3
# NCI-H23 = assay: Growth inhibition of human NCI-H23 cells after 48 hrs by sulforhodamine B assay; type: functional; conditions: NCI-H23, 48 h; outline: as §3
# MDA-MB-231 = assay: Growth inhibition of human MDA-MB-231 cells after 48 hrs by sulforhodamine B assay; type: functional; conditions: MDA-MB-231, 48 h; outline: as §3
# MCF7 [5] = assay: Growth inhibition of human MCF7 cells after 48 hrs by sulforhodamine B assay; type: functional; conditions: MCF7, 48 h; outline: as §3
# [6] = Growth inhibition of human HCC2998 cells after 48 hrs by sulforhodamine B assay; type: functional; conditions: HCC 2998, 48 h; outline: as §3
# HL-60 [7] = assay: Induction of apoptosis in human HL60 cells by propidium iodide staining based flow cytometric analysis; type: functional; conditions: TDE = time-dependent effect; outline: as §1
# CAKI-1 = assay: Growth inhibition of human CAKI-1 cells after 48 hrs by sulforhodamine B assay; type: functional; conditions: CAKI-1, 48 h; outline: as §3
# TK-10 = assay: Growth inhibition of human TK10 cells after 48 hrs by sulforhodamine B assay; type: functional; conditions: TK-10, 48 h
# PC-3 = assay: Growth inhibition of human PC3 cells after 48 hrs by sulforhodamine B assay; type: functional; conditions: PC-3, 48 h
# SK-OV-3 = assay: Growth inhibition of human SKOV3 cells after 48 hrs by sulforhodamine B assay; type: functional; conditions: SK-OV-3, 48 h
# UACC-62 = assay: Growth inhibition of human UACC62 cells after 48 hrs by sulforhodamine B assay; type: functional; conditions: UACC-62, 48 h
# K562 [8] = assay: Antiproliferative activity against human K562 cells after 3 days incubation by alamar blue method; type: functional; conditions: for GI50: K562, 72 h; outline: as §2
# Malme-3M = assay: Growth inhibition of human MALME-3M cells after 48 hrs by sulforhodamine B assay; type: functional; outline: as §3
# MCF7 [9] = assay: Induction of apoptosis in human MCF7 cells by propidium iodide staining based flow cytometric analysis; type: functional; conditions: TDE = time-dependent effect; outline: as §1
# UO-31 = assay: Growth inhibition of human UO31 cells after 48 hrs by sulforhodamine B assay; type: functional; conditions: UO-31, 48 h
# [10] = Growth inhibition of human RPMI8226 cells after 48 hrs by sulforhodamine B assay; type: functional; conditions: RPMI-8226, 48 h
# [11] = Growth inhibition of human COLO205 cells after 48 hrs by sulforhodamine B assay; type: functional; conditions: COLO 205, 48 h; outline: as §3
# [12] = Growth inhibition of human MOLT4 cells after 48 hrs by sulforhodamine B assay; type: functional; conditions: MOLT-4, 48 h; outline: as §3
# WIL2-NS = assay: Cytotoxicity against human WIL2-NS cells after 96 hrs by MTT assay; type: functional, cell-based
# Outline: (§4)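 ATCC cell lines, mycoplasma-free by Hoechst staining. Haematological lines in RPMI-1640, solid-tumour and normal fibroblast lines in their own media, all with 10% FCS and antibiotics, at 37 °C in 5% CO₂. Compounds added as serial dilutions from a 100 mM DMSO stock diluted in medium. Viability by MTT after 96 h at 37 °C. Mean ± SD of three independent determinations.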
# MRC5 = assay: Cytotoxicity against human MRC5 cells after 96 hrs by MTT assay; type: cell-based; conditions: MRC5, 96 h; outline: as §4
# [13] = Cytotoxicity against human CRL7065 cells after 96 hrs by MTT assay; type: cell-based; conditions: CRL-7065, 96 h; outline: as §4
# DU-145 [14] = assay: Cytotoxicity against human DU145 cells after 96 hrs by MTT assay; type: functional, cell-based; conditions: DU-145, 96 h; outline: as §4
# CCRF-SB = assay: Cytotoxicity against human CCRF-SB cells after 96 hrs by MTT assay; type: functional, cell-based; outline: as §4
# CCRF-CEM = assay: Cytotoxicity against human CCRF-CEM cells after 96 hrs by MTT assay; type: functional, cell-based; outline: as §4
# [15] = Cytotoxicity against human SKMES1 cells after 96 hrs by MTT assay; type: functional, cell-based; conditions: SK-MES-1, 96 h; outline: as §4
# SK-MEL-28 = assay: Cytotoxicity against human SK-MEL-28 cells after 96 hrs by MTT assay; type: functional, cell-based; conditions: SK-MEL-28, 96 h; outline: as §4
# HepG2 = assay: Cytotoxicity against human HepG2 cells after 96 hrs by MTT assay; type: functional, cell-based; conditions: HepG2, 96 h; outline: as §4
# MCF7 [16] = assay: Cytotoxicity against human MCF7 cells after 96 hrs by MTT assay; type: functional, cell-based; conditions: MCF7, 96 h; outline: as §4
SMILES,GI50 (DU-145 [4]) [µM],GI50 (SK-MEL-2) [µM],GI50 (SN12C) [µM],GI50 (ACHN) [µM],GI50 (NCI-H23) [µM],GI50 (MDA-MB-231) [µM],GI50 (MCF7 [5]) [µM],GI50 [6] [µM],GI50 (CAKI-1) [µM],GI50 (TK-10) [µM],GI50 (PC-3) [µM],GI50 (SK-OV-3) [µM],GI50 (UACC-62) [µM],GI50 (Malme-3M) [µM],GI50 (UO-31) [µM],GI50 [10] [µM],GI50 [11] [µM],GI50 [12] [µM],further results
COc1ccc(-c2[nH]c3ccccc3c2C=C(C#N)C#N)cc1,0.484,0.763,1.2,2.3,0.6,0.562,0.347,0.751,0.679,0.925,0.547,0.445,0.357,0.874,2.8,0.49,0.223,0.578,Activity (K562 [1]): 44.4%; Activity (K562 [1]; TDE = time-dependent effect): tde; Activity (MCF7 [2]): Dose-dependent effect; GI50 (MCF7 [2]): > 10 µM; Activity (HL-60 [3]): Dose-dependent effect; GI50 (HL-60 [3]): 1.08 µM; Activity (HL-60 [7]): tde; Activity (K562 [8]): Dose-dependent effect; GI50 (K562 [8]): 4.78 µM; Activity (MCF7 [9]): tde
CC(=O)/C(=C\c1c(-c2ccccc2)[nH]c2ccccc12)S(C)(=O)=O,3.5,8.6,6.9,5.8,4,5.5,2.7,8,5.6,13.5,4.5,4.4,3.2,4.8,5.8,3,3,4.4,Activity (K562 [1]; TDE = time-dependent effect): tde; Activity (MCF7 [2]): Dose-dependent effect; GI50 (MCF7 [2]): > 10 µM; Activity (HL-60 [3]): Dose-dependent effect; GI50 (HL-60 [3]): 2.57 µM; Activity (HL-60 [7]): tde; Activity (K562 [8]): Dose-dependent effect; GI50 (K562 [8]): 7.71 µM; Activity (MCF7 [9]): tde
COc1ccc2[nH]c(-c3ccccc3)c(/C=C(\C#N)S(=O)(=O)c3ccccc3)c2c1,10.1,3.7,7.8,12.9,8,7.5,3.9,18.7,4.5,17.5,8.3,7.1,3.8,19.4,4,,7.4,4.7,EC50 (WIL2-NS): 2.8 µM; EC50 (MRC5): 14 µM; EC50 [13]: 11 µM; EC50 (DU-145 [14]): 10 µM; EC50 (CCRF-SB): 1.9 µM; EC50 (CCRF-CEM): 1.5 µM; EC50 [15]: 12 µM; EC50 (SK-MEL-28): 10 µM; EC50 (HepG2): 9.6 µM; EC50 (MCF7 [16]): 12 µM
COC(=O)/C(=C\c1c(-c2ccccc2)[nH]c2ccccc12)S(C)(=O)=O,2.5,11.8,3.1,9.2,8,2.4,2.9,8.8,1.8,7.7,4.2,12.1,3.3,12.2,5.5,6.2,4.4,4.7,
N#C/C(=C\c1c(-c2ccccc2)[nH]c2ccccc12)S(=O)(=O)c1ccccc1,2.9,12.7,5.2,7,4.7,3.8,2.2,10.9,5.5,5.6,3.4,6.8,2.6,8.4,6.7,0.714,1.4,2.2,
CCOC(=O)C(=Cc1c(-c2ccccc2)[nH]c2ccccc12)C(=O)OCC,9.7,4.7,5.1,4.4,2.9,5.8,4.5,10.1,10.3,13.6,3.3,13.6,4.6,8.9,4,0.219,4.9,3.9,
CC(=O)/C(=C\c1c(-c2ccccc2)[nH]c2ccccc12)S(=O)(=O)c1ccccc1,3,1.4,1.9,1.8,1.6,1.7,0.945,1.4,2.4,3.8,2.5,2.9,1,2.1,1.6,2.2,1.7,1.6,
N#CC(C#N)=Cc1c(-c2ccccc2)[nH]c2ccccc12,3.3,27.6,6.8,7.3,4.7,1.8,1.1,10.4,6.1,5.3,3,6,2.6,26,11.1,0.582,1.8,43.2,
COc1ccc(-c2[nH]c3ccc(OC)cc3c2/C=C(\C#N)S(=O)(=O)c2ccccc2)cc1,0.875,9,2.3,1.8,0.946,1.4,0.851,2,4.2,5,0.534,0.901,0.66,3.2,3.1,1.3,0.396,0.765,EC50 (WIL2-NS): 0.5 µM; EC50 (MRC5): 22 µM; EC50 [13]: > 100 µM; EC50 (DU-145 [14]): 3 µM; EC50 (CCRF-SB): 0.3 µM; EC50 (CCRF-CEM): 0.3 µM; EC50 [15]: > 100 µM; EC50 (SK-MEL-28): > 100 µM; EC50 (HepG2): 6.4 µM; EC50 (MCF7 [16]): 40 µM
COc1ccc2[nH]c(-c3ccccc3)c(C=C(C#N)C#N)c2c1,6.5,5.9,4.7,7.4,4.1,3.8,2.2,6.1,4.1,5.1,5.4,4.8,2.5,4.4,6.4,2.6,2.1,3.7,
